This is an account of results in ChEMBL document CHEMBL4033782, “Structural Modification of Natural Product Tanshinone I Leading to Discovery of Novel Nitrogen-Enriched Derivatives with Enhanced Anticancer Profile and Improved Drug-like Properties” (J Med Chem, 2018).

One data set deals with KB. Kind of data set: Antiproliferative activity against human KB cells after 72 hrs by sulforhodamine B assay. It is filed as functional, cell-based. A digest of the protocol:
(§1)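 Cells grown in ATCC-specified medium with 10% heat-inactivated FBS, penicillin/streptomycin and 10 mM Hepes, at 37 °C under 5% CO2. Seeded, cultured overnight, then exposed to gradient concentrations for 72 h. Growth read by SRB staining; inhibition % = [1−(A450 treated/A450 control)]×100. IC50 obtained by the Logit method from independent experiments.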
(In general: Sulforhodamine B stains cellular protein and so reports cell mass.)

Data set [1] is described as follows: Half life in rat liver microsomes at 0.1 uM up to 60 mins by LC-MS/MS analysis. It is filed as ADME, microsome. The method, boiled down:
(§2)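 Compound at 0.1 μM final (0.01% DMSO, 0.005% BSA) incubated at 37 °C with human, rat or mouse liver microsomes (0.33 mg/mL protein) in 0.1 M Tris/HCl pH 7.4, with 5 mM MgCl2 and 1 mM NADPH. Samples taken at 0, 7, 17, 30 and 60 min, quenched by methanol precipitation, centrifuged, and parent measured by LC-MS/MS. T1/2 and Clint derived.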
(In general: Liver microsomes are a subcellular fraction often used to study metabolism.)

Data set [2] in a line: Half life in mouse liver microsomes at 0.1 uM up to 60 mins by LC-MS/MS analysis. It is filed as ADME, microsome. The conditions noted are these: liver microsomes. A digest of the protocol:
as §2

For another data set, the system named is Liver. Kind of data set: Intrinsic clearance in human liver microsomes assessed as per mg protein up to 60 mins by LC-MS/MS analysis. It is filed as ADME, microsome. The conditions noted are these: 1 h. The method, boiled down:
as §2

Data set [3] is described as follows: Tmax in Sprague-Dawley rat at 3.0 mg/kg, po. It is filed as ADME, organism-based. The conditions noted are these: in vivo. The method, boiled down:
(§3)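 Male SD rats dosed orally at 3.0 mg/kg in DMSO/Tween 80/normal saline; plasma profile gives T1/2, Cmax, Tmax, AUC, MRT; F from comparison with 1.0 mg/kg i.v. dosing.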

Data set [4] in a line: AUC in Sprague-Dawley rat at 3.0 mg/kg, po. It is filed as ADME, organism-based. The conditions noted are these: in vivo. A digest of the protocol:
(§4)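 Male SD rats dosed i.v. at 1.0 mg/kg or orally at 3.0 mg/kg. Vehicle is DMSO, Tween 80 and normal saline. Plasma concentration–time data give CL, Vss, T1/2, Cmax, Tmax, MRT, AUC and oral bioavailability F.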

Data set [5] can be described thus: Clearance in Sprague-Dawley rat at 1.0 mg/kg, iv. It is filed as ADME, organism-based. As to conditions: in vivo. The method, boiled down:
as §4

Data set [6] can be described thus: MRT (infinity) in Sprague-Dawley rat at 1.0 mg/kg, iv. It is filed as ADME, organism-based. As to conditions: in vivo. The method, boiled down: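 Male SD rats given 1.0 mg/kg i.v. in DMSO/Tween 80/normal saline vehicle; plasma concentration–time profile used for clearance, Vss, MRT.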
Data set [7] is described as follows: Oral bioavailability in Sprague-Dawley rat at 3.0 mg/kg. It is filed as ADME, organism-based. The conditions noted are these: in vivo. The method, boiled down:
as §3

A further data set concerns HUVEC. The data set is described as follows: Antiproliferative activity against human HUVEC cells after 72 hrs by sulforhodamine B assay. It is filed as cell-based. The method, boiled down:
as §1

A further data set concerns DU-145. The data set is described as follows: Antiproliferative activity against human DU145 cells after 72 hrs by sulforhodamine B assay. It is filed as functional, cell-based. As to conditions: DU-145, 72 h. A digest of the protocol:
as §1

Data set [8] has as its system HCT-116. The data set is described as follows: Induction of apoptosis in human HCT116 cells assessed as early apoptotic cells at 0.5 uM after 48 hrs by Annexin V-FITC/propidium iodide staining-based FACS analysis (reference value: 2.35%). It is filed as functional.
Data set [9] concerns HCT-116. The data set is described as follows: Induction of apoptosis in human HCT116 cells assessed as late apoptotic cells at 2 uM after 48 hrs by Annexin V-FITC/propidium iodide staining-based FACS analysis (reference value: 5.74%). It is filed as functional. On the technique in general: Flow cytometry measures light scatter and fluorescence of single cells or particles in a stream.

Data set [10] has as its system HCT-116. The data set is described as follows: Induction of apoptosis in human HCT116 cells pretreated with Z-VAD-FMK pan-caspase inhibitor for 1 hr assessed as late apoptotic cells at 2 uM after 48 hrs by Annexin V-FITC/propidium iodide staining-based FACS analysis (reference value: 3.15%). It is filed as functional. Set-up: scale not given: the % may be the effect or the level left.

Broadly, the IC50 is the concentration that gives 50% inhibition. For orientation: half-life means the time in which the quantity being followed falls by half. As usually defined, the Tmax is the time at which the peak concentration occurs. The term AUC denotes concentration integrated over time. One may read the clearance as the rate of elimination divided by the concentration. By MRT inf is commonly meant the average time that molecules of a dose stay in the body. Usually bioavailability stands for the share of a dose that reaches the circulation, judged against a reference dose that is usually intravenous.

Turning to `CCN(CC)CCCn1c2c(c3ccccc3c1=O)C(=O)C(=O)c1cc(C)oc1-2`, the IC50 in the data set with KB amounted to 120 nM; with HUVEC, 2520 nM; in the data set with DU-145 it was 220 nM. Further, the half-life at 0.1 µM is 75.8 min in data set [1] and 54.5 min in [2]. In addition, in the data set on Liver, the intrinsic clearance came to 23.5 mL/min/g. In addition, the Tmax in data set [3] is 15 min. Also, the AUC in [4] is 81.4 ng·h/mL. This compound also had a clearance in data set [5] of 176 mL/min/kg. The MRT inf in data set [6] was 50.1 min. The bioavailability in data set [7] was 21%. Moreover, the Activity with HCT-116 [8] was found to be 2.39%; with HCT-116 [9] it was 32.63%; with HCT-116 [10], 22.49%.
